Reference: ChEMBL document CHEMBL1122646, “Synthesis of pyridine derivatives of L-phenylalanine as antisickling reagents” (1984)

Key:
Format in all cases: functional
[1] = Antisickling activity and change in mean corpuscular hemoglobin ratio was reported at a concentration of 2.55 mM.
Outline: (§1)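 Erythrocytes incubated with compound as in the morphological assay (PBS pH 7.2, 295 mosmol/kg, 0.5% BSA, 37 °C) but at 10% hematocrit. Triplicate readings on each of three aliquots taken 1 to 3 h after exposure. Lysis and cyanomet-Hb conversion, then MCHC read on a Coulter hemoglobinometer. Values averaged over nine measurements and expressed as MCHC0/MCHC.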

[2] = Antisickling activity and percentage of cells sickled after incubation in 3 mM solution under oxygen content 20.1% was reported at normal atmospheric pressure.
Outline: (§2)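 Washed homozygous SS erythrocytes (HbF <8%, MCHC 33.5 g %, stored 4 °C, used within 24 h) at 1.0% hematocrit in PBS pH 7.2 (295 mosmol/kg, 0.5% w/v BSA) with 3 mM compound. Incubated 1 h at 37 °C with rotation. Cells were air-exposed 10 min, deoxygenated with 4.06% O2/4.4% CO2/N2, or deoxygenated with N2 alone. PO2 measured, then anaerobic fixation, 30 min RT.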

[3] = Antisickling activity and percentage of cells sickled after incubation in 3 mM solution under oxygen content 4.06% was reported at 30.8 mm of Hg pressure.; outline: as §2
[4] = Aantisickling activity and percentage of cells sickled after incubation in 3 mM solution under oxygen content 0.0% was reported.; outline: as §2
[5] = Antisickling activity and change in mean corpuscular hemoglobin ratio was reported at a concentration of 4.80 mM.; outline: as §1
[6] = Antisickling activity and change in mean corpuscular hemoglobin ratio was reported at a concentration of 1.35 mM.; outline: as §1
[7] = Antisickling activity and change in mean corpuscular hemoglobin ratio was reported at a concentration of 3.65 mM.; outline: as §1
[8] = Effect of 3 mM of compound on homozygous sickle cells at a total oxygen saturation of 47% and estimates of volume fraction of HbS polymer present was determined.
Outline: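 Homozygous SS cells (MCHC 33.9 g %) at 1% Hct with 3 mM compound, deoxygenated at 37 °C with 4.06% O2 gas (47% total O2 saturation per O2 affinity curve in PBS pH 7.392). Suspension forced through a 5-μm polycarbonate membrane at 3.1 cmHg. Passed cells weighed after 5-6 min, corrected for interstitial solvent with 3H-methoxyinulin. R = deoxygenated/oxygenated recovered weight. fp calculated with Cp 0.69 g/cm3 and Cs0 0.164 g/cm3.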

Compound	Ratio [1]	Cells sickled [2]	Cells sickled [3]	Cells sickled [4]	Ratio [5]	Ratio [6]	Ratio [7]	fp [8]
Cl.Cl.NC(Cc1ccccc1)C(=O)Nc1cccnc1 (centres undefined)	1.07	11.4%	23.6%	59%	1.17	1.05	1.13	0.24
Cl.Cl.NC(Cc1ccccc1)C(=O)Nc1ccncc1 (centres undefined)	–	10.2%	25.2%	70.8%	–	–	–	–
Cl.Cl.NC(Cc1ccccc1)C(=O)Nc1ccccn1 (centres undefined)	1.08	9.1%	32.6%	71.1%	1.15	1.04	1.11	0.24
